Converted amounts (≈) assume the structure as drawn.
How the values were obtained:
[1] = test system: Trichomonas vaginalis; test: Antimicrobial activity against Trichomonas vaginalis GT3 after 48 hrs; assay type: functional, organism-based; conditions: GT3, 48 h
Method in brief: (§1)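 Trophozoites (4 × 10⁴) exposed 48 h at 37 °C to increasing compound concentrations; DMSO-medium negative control. Then washed and subcultured 48 h in fresh drug-free medium before counting. IC50 by probit analysis; triplicate, repeated at least twice. Giardia grown in modified TYI-S-33 with 10% calf serum and bovine bile. Trichomonas and Entamoeba grown in TYI-S-33 with 10% bovine serum.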

[2] = test system: Trypanosoma cruzi; test: Antimicrobial activity against epimastigotes form of Trypanosoma cruzi MHOM/MX/1994/Ninoa after 72 hrs; assay type: functional, organism-based
Method in brief: (§2)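 Parasites grown at 26 °C in Schneider's drosophila medium with 10% FBS and penicillin. 10,000 L. mexicana promastigotes or 20,000 T. cruzi epimastigotes per well, at 10, 5, 2.5 and 1.25 µg/mL. Untreated parasite cultures included. 72 h at 26 °C, then parasites counted directly in a Neubauer chamber. IC50 by probit analysis.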

[3] = test system: Entamoeba histolytica; test: Antimicrobial activity against Entamoeba histolytica HM-1:IMSS after 48 hrs; assay type: functional, organism-based; method in brief: as §1
[4] = test system: Mycobacterium tuberculosis; test: Antimicrobial activity against Mycobacterium tuberculosis H37Rv ATTC 27294 by microplate alamar blue assay; assay type: functional, organism-based
Method in brief: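 Inoculum from a log-phase culture adjusted to McFarland 1, then diluted 1:50 in Middlebrook 7H9 broth to 6 × 10⁶ CFU/mL and prepared just before inoculation. Compounds tested from […]. Ethambutol served as positive internal standard. MIC read by Alamar Blue. Done in triplicate.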

[5] = test system: Giardia intestinalis; test: Antimicrobial activity against Giardia intestinalis IMSS:0696:1 after 48 hrs; assay type: functional, organism-based; conditions: Giardia duodenalis, IMSS:0696:1, 48 h; method in brief: as §1
[6] = test system: Leishmania mexicana; test: Antimicrobial activity against promastigotes form of Leishmania mexicana MHOM/MX/ISETGS after 72 hrs; assay type: functional, organism-based; method in brief: as §2
[7] = Selectivity index, ratio of CC50 for african green monkey Vero cells to IC50 for Giardia intestinalis IMSS:0696:1; assay type: functional
Method in brief: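 SI computed as CC50 in VERO cells divided by IC50 against the parasite.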

[8] = Cytotoxicity against african green monkey Vero cells after 72 hrs by MTT assay; assay type: cell-based; conditions: chlorocebus sabaeus
Method in brief: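 VERO cells (1.5 × 10⁴) grown in DMEM with 10% FBS at 37 °C, 5% CO₂. Seeded and grown 24–48 h, then treated at >80% confluence with 6.25–100 µg/mL (DMSO ≤0.05%) for 72 h. MTT added for 4 h at 37 °C. Formazan dissolved in acidified isopropanol and read at OD 540 nm. CC50 from triplicates.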

Q: With `COc1ccc(NC(=O)NCCNc2ccnc3cc(Cl)ccc23)cc1` as the compound, how does the IC50 [1] read?
A: Its IC50 is 21.7 µM.

Q: And the IC50 [2]?
A: Its IC50 is > 50 µM.

Q: And the IC50 [3]?
A: Its IC50 is 10.7 µM.

Q: And the IC50 [4]?
A: Its IC50 is 8 µg/mL (≈ 21.6 µM).

Q: And the IC50 [5]?
A: Its IC50 is 0.595 µM.

Q: And the IC50 [6]?
A: Its IC50 is > 50 µM.

Q: Which results are given for `O=C(NCCNc1ccnc2cc(Cl)ccc12)NC1CCCCC1`?
A: IC50 [1]: 66.7 µM; IC50 [2]: > 50 µM; IC50 [3]: 6.93 µM; IC50 [4]: 8 µg/mL (≈ 23.1 µM); IC50 [5]: 1.65 µM; IC50 [6]: > 50 µM

Q: For `O=C(NCCNc1ccnc2cc(Cl)ccc12)Nc1ccccc1`, which IC50 [1] is on record?
A: Its IC50 is 46 µM.

Q: And the IC50 [2]?
A: Its IC50 is > 50 µM.

Q: What about the IC50 [3] of the same compound?
A: The IC50 was 5.37 µM.

Q: And the IC50 [4]?
A: The IC50 was 8 µg/mL (≈ 23.5 µM).

Q: What about the IC50 [5] of the same compound?
A: Its IC50 is 1.17 µM.

Q: And the IC50 [6]?
A: Its IC50 is > 50 µM.

Q: Which IC50 [1] does the source give for `O=C(NCCNc1ccnc2cc(Cl)ccc12)Nc1ccc(Cl)cc1` here?
A: Its IC50 is 9.59 µM.

Q: And the IC50 [2]?
A: The IC50 was 50 µM.

Q: And the IC50 [3]?
A: Its IC50 is 6.87 µM.

Q: What about the IC50 [4] of the same compound?
A: Its IC50 is 4 µg/mL (≈ 10.7 µM).

Q: And the IC50 [5]?
A: The IC50 was 0.267 µM.

Q: And the IC50 [6]?
A: The IC50 was 50 µM.

Q: Which IC50 [1] does the source give for `O=C(NCCNc1ccnc2cc(Cl)ccc12)Nc1ccc(F)cc1` here?
A: The IC50 was 23.2 µM.

Q: What about the IC50 [2] of the same compound?
A: Its IC50 is > 50 µM.

Q: What about the IC50 [3] of the same compound?
A: The IC50 was 17.7 µM.

Q: And the IC50 [4]?
A: The IC50 was 8 µg/mL (≈ 22.3 µM).

Q: And the IC50 [5]?
A: Its IC50 is 0.927 µM.

Q: What about the IC50 [6] of the same compound?
A: Its IC50 is > 50 µM.

Q: With `CCOc1ccc(NC(=O)NCCNc2ccnc3cc(Cl)ccc23)cc1` as the compound, how does the IC50 [1] read?
A: The IC50 was 30.1 µM.

Q: And the IC50 [2]?
A: The IC50 was 50 µM.

Q: And the IC50 [3]?
A: The IC50 was 5.93 µM.

Q: And the IC50 [4]?
A: The IC50 was 8 µg/mL (≈ 20.8 µM).

Q: What about the IC50 [5] of the same compound?
A: The IC50 was 0.339 µM.

Q: And the IC50 [6]?
A: Its IC50 is 50 µM.

Q: With `CCCCOc1ccc(NC(=O)NCCNc2ccnc3cc(Cl)ccc23)cc1` as the compound, how does the “Ratio CC50/IC50” value [7] read?
A: The value was 625.

Q: And the IC50 [1]?
A: The IC50 was 8.44 µM.

Q: And the IC50 [2]?
A: Its IC50 is 50 µM.

Q: And the IC50 [3]?
A: The IC50 was 3.64 µM.

Q: And the IC50 [4]?
A: The IC50 was 2 µg/mL (≈ 4.84 µM).

Q: What about the IC50 [5] of the same compound?
A: The IC50 was 0.008 µM.

Q: And the CC50 at 72 h [8]?
A: The CC50 at 72 h was 5 µM.

Q: What about the IC50 [6] of the same compound?
A: Its IC50 is 9.9 µM.

Q: With `O=C(NCCNc1ccnc2cc(Cl)ccc12)Nc1ccc([N+](=O)[O-])cc1` as the compound, how does the IC50 [1] read?
A: Its IC50 is 12 µM.

Q: And the IC50 [2]?
A: The IC50 was 50 µM.

Q: And the IC50 [3]?
A: The IC50 was 10.6 µM.

Q: What about the IC50 [4] of the same compound?
A: The IC50 was 8 µg/mL (≈ 20.7 µM).

Q: What about the IC50 [5] of the same compound?
A: Its IC50 is 1.75 µM.

Q: And the IC50 [6]?
A: Its IC50 is 50 µM.

Q: Which results are given for `NCCNc1ccnc2cc(Cl)ccc12`?
A: IC50 [1]: 23 µM; IC50 [2]: > 50 µM; IC50 [3]: 14.6 µM; IC50 [4]: 8 µg/mL (≈ 36.1 µM); IC50 [5]: 1.25 µM; IC50 [6]: > 50 µM

Q: With `O=C(Cn1ccnc1[N+](=O)[O-])NCc1ccccc1` [BENZNIDAZOLE] as the compound, how does the IC50 [2] read?
A: The IC50 was 34.4 µM.

Q: With `CCN(CC)CCCC(C)Nc1ccnc2cc(Cl)ccc12` (stereo unspecified) [CHLOROQUINE] as the compound, how does the IC50 [1] read?
A: Its IC50 is 30 µM.

Q: And the IC50 [2]?
A: Its IC50 is > 50 µM.

Q: And the IC50 [3]?
A: Its IC50 is 9.58 µM.

Q: And the IC50 [4]?
A: Its IC50 is > 8 µg/mL.

Q: What about the IC50 [5] of the same compound?
A: The IC50 was 0.401 µM.

Q: What about the IC50 [6] of the same compound?
A: The IC50 was > 50 µM.

Q: With `CC[C@@H](CO)NCCN[C@@H](CC)CO` [ETHAMBUTOL] as the compound, how does the IC50 [4] read?
A: The IC50 was 4 µg/mL (≈ 19.6 µM).

Q: For `N=C(N)c1ccc(OCCCCCOc2ccc(C(=N)N)cc2)cc1` [PENTAMIDINE], which IC50 [6] is on record?
A: The IC50 was 13.3 µM.

Q: With `CC(C)CCOc1ccc(NC(=S)Nc2ccc(OCCC(C)C)cc2)cc1` [TIOCARLIDE] as the compound, how does the IC50 [4] read?
A: The IC50 was 4 µg/mL (≈ 9.99 µM).
